Results: ChEMBL document CHEMBL4665671 (ACS Med Chem Lett, 2019)
In brackets after ≈: the same amount, converted by molar mass. Activity calls are given as the source filed them. The calls are words filed in the database; no cut-off is given here.

Assays:
[1] = molecular target: mTORC2 (Homo sapiens, UniProt P42345); experiment: Inhibition of mTORC2 in human A2058 cells assessed as reduction in PKB phosphorylation at S473 residue incubated for 1 hr by Western blot analysis; type: cell-based
[2] = molecular target: mTORC1 (Homo sapiens, UniProt P42345); experiment: Inhibition of mTORC1 in human A2058 cells assessed as reduction in ribosomal protein S6 phosphorylation at Ser235/236 residues incubated for 1 hr by Western blot analysis; type: cell-based
[3] = molecular target: Phosphatidylinositol 4,5-bisphosphate 3-kinase catalytic subunit alpha isoform (Homo sapiens, UniProt P42336); experiment: Displacement of alexa fluor 647-labeled kinase tracer 314 from recombinant N-terminal His6-tagged p110alpha (unknown origin) by TR-FRET assay
Chain of Phosphatidylinositol 4,5-bisphosphate 3-kinase catalytic subunit alpha isoform (P42336 whole entry, the tested form may be a part, canonical isoform): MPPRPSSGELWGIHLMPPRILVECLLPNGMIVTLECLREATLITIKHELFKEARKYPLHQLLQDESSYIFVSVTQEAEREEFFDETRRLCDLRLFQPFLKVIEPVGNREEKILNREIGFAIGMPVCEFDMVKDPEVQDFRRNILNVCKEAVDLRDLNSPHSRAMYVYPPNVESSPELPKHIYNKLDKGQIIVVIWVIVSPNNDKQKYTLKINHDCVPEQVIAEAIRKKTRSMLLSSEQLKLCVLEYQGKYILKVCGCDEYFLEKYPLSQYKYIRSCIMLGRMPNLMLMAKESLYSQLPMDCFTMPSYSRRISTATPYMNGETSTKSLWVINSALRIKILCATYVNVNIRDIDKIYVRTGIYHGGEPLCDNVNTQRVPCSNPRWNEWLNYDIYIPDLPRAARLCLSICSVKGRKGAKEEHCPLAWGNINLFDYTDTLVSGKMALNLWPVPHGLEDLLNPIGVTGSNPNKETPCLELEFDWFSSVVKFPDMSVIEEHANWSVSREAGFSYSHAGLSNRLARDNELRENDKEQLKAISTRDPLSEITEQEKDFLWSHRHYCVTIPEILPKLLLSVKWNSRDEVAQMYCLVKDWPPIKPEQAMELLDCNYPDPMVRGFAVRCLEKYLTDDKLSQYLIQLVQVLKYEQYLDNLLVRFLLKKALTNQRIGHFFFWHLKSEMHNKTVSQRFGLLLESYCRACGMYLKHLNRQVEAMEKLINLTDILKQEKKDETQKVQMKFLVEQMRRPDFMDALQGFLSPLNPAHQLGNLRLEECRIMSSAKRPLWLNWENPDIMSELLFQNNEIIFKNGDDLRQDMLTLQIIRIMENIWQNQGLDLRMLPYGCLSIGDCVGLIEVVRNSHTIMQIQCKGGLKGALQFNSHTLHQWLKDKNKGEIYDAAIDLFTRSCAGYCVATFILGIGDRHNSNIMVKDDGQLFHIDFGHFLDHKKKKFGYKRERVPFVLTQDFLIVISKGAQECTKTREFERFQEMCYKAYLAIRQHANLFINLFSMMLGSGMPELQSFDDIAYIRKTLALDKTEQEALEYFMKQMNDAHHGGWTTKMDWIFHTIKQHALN

[4] = molecular target: T1, Serine/threonine-protein kinase mTOR (Homo sapiens, UniProt P42345); experiment: Displacement of alexa fluor 647-labeled kinase tracer 314 from recombinant human N-terminal GST-fused mTOR (1360 to 2549 residues) expressed in baculovirus expression system by TR-FRET assay
[5] = Permeability of the compound in PBS at pH 7.4 incubated for 2 hrs under shaking condition by PAMPA; type: ADME; details: pH 7.4, 2 h
[6] = Thermodynamic solubility of the compound in buffer at pH 1.2 to 6.8 incubated for 24 hrs under agitation condition by shake flask method; type: physicochemical; details: read-out: Therm_solubility
[7] = Thermodynamic solubility of the compound in buffer at pH 1.2 incubated for 24 hrs under agitation condition by shake flask method; type: physicochemical; details: read-out: Therm_solubility
[8] = molecular target: T2, Cytochrome P450 1A2 (Homo sapiens, UniProt P05177); experiment: Inhibition of CYP1A2 (unknown origin) by fluorescence assay; type: ADME
T2 sequence (P05177 whole entry): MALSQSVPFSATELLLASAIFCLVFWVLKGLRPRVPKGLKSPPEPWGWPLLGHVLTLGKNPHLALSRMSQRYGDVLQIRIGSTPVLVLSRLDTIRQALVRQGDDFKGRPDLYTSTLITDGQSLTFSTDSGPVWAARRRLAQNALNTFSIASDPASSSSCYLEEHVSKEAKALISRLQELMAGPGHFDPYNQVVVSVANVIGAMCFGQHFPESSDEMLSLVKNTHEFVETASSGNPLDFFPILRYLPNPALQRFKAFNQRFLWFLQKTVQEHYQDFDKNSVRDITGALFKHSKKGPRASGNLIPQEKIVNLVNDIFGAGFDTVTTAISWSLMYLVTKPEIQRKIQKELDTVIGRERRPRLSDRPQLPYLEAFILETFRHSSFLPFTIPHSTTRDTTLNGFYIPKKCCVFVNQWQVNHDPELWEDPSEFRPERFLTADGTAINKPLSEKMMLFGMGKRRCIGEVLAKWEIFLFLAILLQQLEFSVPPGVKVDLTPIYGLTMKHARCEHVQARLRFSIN

[9] = molecular target: Cytochrome P450 2C19 (Homo sapiens, UniProt P33261); experiment: Inhibition of CYP2C19 (unknown origin) by fluorescence assay; type: ADME
Chain of Cytochrome P450 2C19 (P33261 whole entry): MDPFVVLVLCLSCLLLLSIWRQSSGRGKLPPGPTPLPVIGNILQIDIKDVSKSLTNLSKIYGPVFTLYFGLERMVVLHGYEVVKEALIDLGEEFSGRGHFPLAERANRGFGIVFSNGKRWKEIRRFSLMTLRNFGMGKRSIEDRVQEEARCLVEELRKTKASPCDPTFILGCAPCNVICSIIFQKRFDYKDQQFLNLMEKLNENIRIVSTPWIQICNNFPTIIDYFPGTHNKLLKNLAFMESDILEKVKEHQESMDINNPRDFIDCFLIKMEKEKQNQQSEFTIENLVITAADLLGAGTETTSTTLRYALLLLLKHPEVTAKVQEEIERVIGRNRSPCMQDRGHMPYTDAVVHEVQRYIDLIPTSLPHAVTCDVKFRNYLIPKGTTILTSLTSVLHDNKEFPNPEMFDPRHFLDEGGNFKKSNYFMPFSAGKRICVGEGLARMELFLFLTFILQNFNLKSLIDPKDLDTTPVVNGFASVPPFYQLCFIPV

[10] = molecular target: Cytochrome P450 2D6 (Homo sapiens, UniProt P10635); experiment: Inhibition of CYP2D6 (unknown origin) by fluorescence assay; type: ADME
Chain of Cytochrome P450 2D6 (P10635 whole entry): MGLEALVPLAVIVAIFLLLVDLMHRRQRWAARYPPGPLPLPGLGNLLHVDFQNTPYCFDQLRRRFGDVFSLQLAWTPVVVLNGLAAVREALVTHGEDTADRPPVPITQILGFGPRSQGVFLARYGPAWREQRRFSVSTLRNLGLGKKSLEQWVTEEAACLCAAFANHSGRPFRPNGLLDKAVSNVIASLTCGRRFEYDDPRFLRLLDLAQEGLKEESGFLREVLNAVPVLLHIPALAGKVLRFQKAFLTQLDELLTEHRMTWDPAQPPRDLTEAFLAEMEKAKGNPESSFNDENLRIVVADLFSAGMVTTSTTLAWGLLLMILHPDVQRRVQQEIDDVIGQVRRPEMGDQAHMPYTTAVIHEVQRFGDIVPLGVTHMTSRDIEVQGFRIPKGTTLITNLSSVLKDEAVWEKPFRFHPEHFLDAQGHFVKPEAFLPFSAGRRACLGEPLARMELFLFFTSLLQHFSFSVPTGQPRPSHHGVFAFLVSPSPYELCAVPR

[11] = molecular target: Cytochrome P450 3A4 (Homo sapiens, UniProt P08684); experiment: Inhibition of CYP3A4 (unknown origin) by fluorescence assay; type: ADME
Chain of Cytochrome P450 3A4 (P08684 whole entry): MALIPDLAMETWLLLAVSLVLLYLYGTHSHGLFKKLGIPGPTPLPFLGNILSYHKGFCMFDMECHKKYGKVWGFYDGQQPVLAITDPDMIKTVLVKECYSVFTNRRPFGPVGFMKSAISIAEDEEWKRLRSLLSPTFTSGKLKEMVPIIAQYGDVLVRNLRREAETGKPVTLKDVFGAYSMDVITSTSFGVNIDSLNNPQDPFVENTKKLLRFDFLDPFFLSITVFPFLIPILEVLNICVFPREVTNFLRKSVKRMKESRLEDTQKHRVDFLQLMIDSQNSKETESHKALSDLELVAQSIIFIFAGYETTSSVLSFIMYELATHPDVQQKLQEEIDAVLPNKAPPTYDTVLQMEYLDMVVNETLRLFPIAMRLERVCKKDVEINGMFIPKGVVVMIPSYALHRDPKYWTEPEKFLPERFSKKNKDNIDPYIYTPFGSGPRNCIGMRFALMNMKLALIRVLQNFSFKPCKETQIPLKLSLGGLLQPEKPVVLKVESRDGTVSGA

[12] = Clearance in rat cryopreserved hepatocytes assessed per 10^6 cells at 2.5 uM measured up to 90 mins by LC-MS/MS analysis; type: ADME, cell-based, Hepatocyte; details: 1.5 h
Method in brief: (§1)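 Cultured rat, mouse, dog and human hepatocytes were incubated with compound. Clearance and half-life were measured. Each experiment was run with n = 3.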

[13] = Clearance in mouse cryopreserved hepatocytes assessed per 10^6 cells at 2.5 uM measured up to 90 mins by LC-MS/MS analysis; type: ADME, cell-based, Hepatocyte; details: 1.5 h; method in brief: as §1
[14] = Clearance in dog cryopreserved hepatocytes assessed per 10^6 cells at 2.5 uM measured up to 90 mins by LC-MS/MS analysis; type: ADME, cell-based, Canis lupus familiaris, Hepatocyte; details: 1.5 h; method in brief: as §1
[15] = Clearance in human cryopreserved hepatocytes assessed per 10^6 cells at 2.5 uM measured up to 90 mins by LC-MS/MS analysis; type: ADME, cell-based, Hepatocyte; details: 1.5 h; method in brief: as §1
[16] = Half life in rat cryopreserved hepatocytes at 2.5 uM measured up to 90 mins by LC-MS/MS analysis; type: ADME, cell-based, Hepatocyte; details: 1.5 h; method in brief: as §1
[17] = Half life in mouse cryopreserved hepatocytes at 2.5 uM measured up to 90 mins by LC-MS/MS analysis; type: ADME, cell-based, Hepatocyte; details: 1.5 h; method in brief: as §1
[18] = Half life in dog cryopreserved hepatocytes at 2.5 uM measured up to 90 mins by LC-MS/MS analysis; type: ADME, cell-based, Canis lupus familiaris, Hepatocyte; details: 1.5 h; method in brief: as §1
[19] = Half life in human cryopreserved hepatocytes at 2.5 uM measured up to 90 mins by LC-MS/MS analysis; type: ADME, cell-based, Hepatocyte; details: 1.5 h; method in brief: as §1
[20] = Cmax in C57BL/6J mouse plasma at 10 mg/kg, po after 1 hr by UHPLC-MS analysis; type: ADME, organism-based; set-up: route oral, dose 10 mg/kg, time 1 hrs; details: in vivo
Method in brief: (§2)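 Male C57BL/6J mice, single oral dose 10 mg/kg. Compound extracted from plasma, brain and thigh muscle at set time points over 8 h and quantified by LC–MS. n = 3, mean per time point.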

[21] = Tmax in C57BL/6J mouse plasma at 10 mg/kg, po by UHPLC-MS analysis; type: ADME, organism-based; method in brief: as §2
[22] = Half life in C57BL/6J mouse plasma at 10 mg/kg, po by UHPLC-MS analysis; type: ADME, organism-based; method in brief: as §2
[23] = AUC (0 to 8 hrs) in C57BL/6J mouse plasma at 10 mg/kg, po by UHPLC-MS analysis; type: ADME, organism-based; set-up: time < 8 hr, route oral, dose 10 mg/kg; details: in vivo; method in brief: as §2
[24] = Clearance in C57BL/6J mouse plasma at 10 mg/kg, po by UHPLC-MS analysis; type: ADME, organism-based
Method in brief: (§3)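 Male C57BL/6J mice given a single oral 10 mg/kg dose. Plasma, brain and thigh muscle sampled at set times up to 8 h. Compound extracted from each tissue and quantified by LC–MS. n = 3, mean per time point.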

[25] = Cmax in C57BL/6J mouse brain at 10 mg/kg, po after 30 mins by UHPLC-MS analysis; type: ADME, organism-based; set-up: route oral, dose 10 mg/kg, time 30 min; method in brief: as §2
[26] = Tmax in C57BL/6J mouse brain at 10 mg/kg, po by UHPLC-MS analysis; type: ADME, organism-based; method in brief: as §2
[27] = Half life in C57BL/6J mouse brain at 10 mg/kg, po by UHPLC-MS analysis; type: ADME, organism-based; method in brief: as §2
[28] = AUC (0 to 8 hrs) in C57BL/6J mouse brain at 10 mg/kg, po by UHPLC-MS analysis; type: ADME, organism-based; set-up: time < 8 hr, route oral, dose 10 mg/kg; details: in vivo; method in brief: as §2
[29] = Cmax in C57BL/6J mouse thigh muscle at 10 mg/kg, po after 30 mins by UHPLC-MS analysis; type: ADME, organism-based; set-up: route oral, time 30 min, dose 10 mg/kg; method in brief: as §2
[30] = Tmax in C57BL/6J mouse thigh muscle at 10 mg/kg, po by UHPLC-MS analysis; type: ADME, organism-based; method in brief: as §2
[31] = Half life in C57BL/6J mouse thigh muscle at 10 mg/kg, po by UHPLC-MS analysis; type: ADME, organism-based; method in brief: as §2
[32] = AUC (0 to 8 hrs) in C57BL/6J mouse thigh muscle at 10 mg/kg, po by UHPLC-MS analysis; type: ADME, organism-based; set-up: time < 8 hr, route oral, dose 10 mg/kg; details: in vivo; method in brief: as §2
[33] = molecular target: T1, Serine/threonine-protein kinase mTOR; experiment: Displacement of alexa fluor 647-labeled kinase tracer 314 from recombinant human N-terminal GST-fused mTOR (1360 to 2549 residues) expressed in baculovirus expression system by TR-FRET assay relative to parent compound
[34] = Ratio of drug level in brain to plasma in C57BL/6J mouse at 10 mg/kg, po by UHPLC-MS analysis; type: ADME, organism-based; details: brain and plasma, read-out: BPR; method in brief: as §3
[35] = system: Mus musculus; experiment: Increase in glucose level in C57BL/6J mouse plasma at 10 mg/kg, po measured after 2 hrs by UV/Vis spectrometry analysis; type: functional, organism-based
Method in brief: (§4)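 Male C57BL/6J mice given a single oral 10 mg/kg dose. Plasma glucose and insulin levels followed over time after dosing. Mean ± SEM.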

[36] = system: Mus musculus; experiment: Increase in insulin level in C57BL/6J mouse plasma at 10 mg/kg, po measured after 2 hrs by UV/Vis spectrometry analysis; type: functional, organism-based; method in brief: as §4
[37] = system: OVCAR-3; experiment: Antitumor activity against human OVCAR-3 cells xenografted in BALB/c nude mouse assessed as tumor growth inhibition at 6.3 mg/kg, po qd administered for 28 days starting from day 17 post inoculation and measured on day 45; type: functional, organism-based; details: time 28.0 day
Method in brief: (§5)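 BALB/c nude mice inoculated subcutaneously with 5 × 10^6 OVCAR-3 cells on day 0. From day 17, dosed orally once daily for 28 days; controls received vehicle QD. Tumor size tracked over time, tumor weight taken at day 45, body weight recorded at set time points. n = 8, mean ± SEM; two-way ANOVA with Bonferroni or Dunnett's correction.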

[38] = Toxicity in BALB/c nude mouse xenografted with human OVCAR3 cells assessed as effect on body weight at 6.3 mg/kg, po qd administered for 28 days starting from day 17 post inoculation; type: organism-based; details: in vivo, 672 h, time 28 day; method in brief: as §5
[39] = Toxicity in BALB/c nude mouse xenografted with human OVCAR3 cells assessed as maximum tolerated dose; details: in vivo
[40] = Toxicity in po dosed Wistar female rat assessed as NOAEL administered via gavage for 14 consecutive days; type: organism-based; details: in vivo, time 14 day
Method in brief: (§6)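 14-day pilot toxicokinetic study in Wistar rats (males and females assessed separately) and beagle dogs. NOAEL was set in mg/kg/day.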

[41] = Toxicity in po dosed Wistar male rat assessed as NOAEL administered via gavage for 14 consecutive days; type: organism-based; details: in vivo, time 14 day; method in brief: as §6
[42] = Toxicity in po dosed Beagle dog assessed as NOAEL administered via gavage for 14 consecutive days; type: organism-based, Canis lupus familiaris; details: in vivo, time 14 day; method in brief: as §6
[43] = system: OVCAR-3; experiment: Antitumor activity against human OVCAR-3 cells xenografted in BALB/c nude mouse assessed as effect on tumor size at 6.3 mg/kg, po qd administered for 28 days starting from day 17 post inoculation and measured on day 45 (reference value: 1031 mm3); details: time 28 day

## Nc1ncc(-c2nc(N3CCOCC3)nc(N3[C@@H]4CC[C@H]3COC4)n2)c(C(F)F)n1
[1]
  IC50: 73 nM
[2]
  IC50: 91 nM
[3]
  Ki: 3.4 nM
[4]
  Ki: 14 nM

## Nc1ncc(-c2nc(N3CCOCC3)nc(N3CCOCC3)n2)c(C(F)F)n1
[5]
  permeability: 8.196 ×10⁻⁶ cm/s
[1]
  IC50: 17 nM
[2]
  IC50: 61 nM
[4]
  Ki: 33 nM
[6]
  solubility thermodynamic at 24 h: > 1 µg/mL
[7]
  solubility thermodynamic at 24 h: 13.6 µg/mL (≈ 34.5 µM)
[8]
  IC50: > 100000 nM
[9]
  IC50: > 100000 nM
[10]
  IC50: > 100000 nM
[11]
  IC50: > 100000 nM
[12]
  CLH: 1.5 µL/min
[13]
  CLH: 7 µL/min
[14]
  CLH: 6.7 µL/min
[15]
  CLH: 4 µL/min
[16]
  t1/2: 8.67 h
[17]
  t1/2: 3.208 h
[18]
  t1/2: 3.528 h
[19]
  t1/2: 5.775 h
[20]
  Cmax: 3282 ng/mL
[21]
  Tmax: 1 h
[22]
  half-life: 1.7 h
[23]
  AUC: 10315 ng·h/mL
[24]
  CL/F: 15.6 mL/min/kg
[25]
  Cmax: 1020 ng/mL
[26]
  Tmax: 0.5 h
[27]
  half-life: 1.6 h
[28]
  AUC: 2757 ng·h/mL
[29]
  Cmax: 1810 ng/mL
[30]
  Tmax: 0.5 h
[31]
  half-life: 1.6 h
[32]
  AUC: 4526 ng·h/mL
[33]
  Ratio Ki: 2
[34]
  Kp: 0.3
[35]
  Activity: Active
[36]
  Activity: Active
[37]
  growth inhibition (GI): Active
[38]
  Activity: Non-Toxic
[39]
  MTD: 6.3 mg/kg
[40]
  NOAEL at 336 h: 2.4 mg/kg
[41]
  NOAEL at 336 h: 3.6 mg/kg
[42]
  NOAEL at 336 h: 10 mg/kg
[43]
  Activity: 397 mm3
